In the library only some 4% were active in any assay of this set; here they are far more common.
TAAR1 agonist: human TAAR1 agonists, primary screen, Fluo-8 calcium fluorescence, CHO RD-HGA16 cells | activation, % at 3 µM | AID 624467, 2012 | actives 0.99% (n = 360,000) | Trace amine-associated receptor 1 (Homo sapiens), Q96RJ0 | vehicle wells 0%, saturating PEA agonist 100%;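 active = activation above the mean activation of all test compounds in the run plus 3 SD, cut at about 38% in these data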
Target sequence (Q96RJ0 whole entry, looked up): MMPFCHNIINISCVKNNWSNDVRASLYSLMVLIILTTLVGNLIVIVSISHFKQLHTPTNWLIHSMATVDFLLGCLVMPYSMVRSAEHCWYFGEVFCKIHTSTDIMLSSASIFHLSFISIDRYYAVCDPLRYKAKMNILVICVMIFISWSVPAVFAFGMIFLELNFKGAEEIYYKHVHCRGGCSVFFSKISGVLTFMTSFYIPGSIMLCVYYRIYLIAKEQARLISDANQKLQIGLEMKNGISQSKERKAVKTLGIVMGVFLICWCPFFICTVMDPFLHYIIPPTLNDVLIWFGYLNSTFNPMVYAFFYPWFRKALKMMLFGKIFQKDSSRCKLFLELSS
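Test system: RD-HGA16 (CHO) cells co-expressing Gα16 and hTAAR1 / Benchmarks: DMSO vehicle as 0%, PEA at EC100 as 100% / Repeats: no replicates (n 1) / Measure: % activation from peak over basal fluorescence ratio, DMSO-to-PEA scaled / Timing: 17-24 h plating, Fluo-8 75 min 37 °C, 30 min RT / Technique: kinetic Fluo-8 calcium fluorescence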
CHO parental Ca: ATP-evoked calcium signal inhibitors, parental CHO, primary screen, counter-screen for OX1R antagonist project, cell-based, fluorescence, Fluo-8 calcium dye | parental CHO-K1, ATP-induced calcium, Fluo-8 fluorescence | inhibition, % at 5.6 µM | actives 0.63% (n = 330,000);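 active = inhibition above that plate's mean sample inhibition plus 3 SD, cut at about 26% in these data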;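 note: 0% = ATP-challenged DMSO wells and 100% = DMSO wells without ATP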
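Test system: untransfected parental CHO cell line; also added: ATP stimulus; dosing: 5.6 µM, single dose; signal: calcium-sensitive Fluo-8 fluorescence; measure: percent inhibition of ATP-evoked calcium rise, normalized to controls; benchmarks: low control ATP plus DMSO, high control DMSO only; replication: one well per compound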
OX1R antag-1: antagonists of human orexin 1 receptor (OX1R) | OX1R-expressing cells, FRET antagonist read-out | inhibition, % at 6.6 µM | actives 1.8% (n = 330,000) | AID 485270, 2010; in the data active = inhibition mostly above about 38%, no sharp cut-off; inactive = mostly below about 40%;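 note: 0% = agonist challenge alone and 100% = reference antagonist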
Target sequence (O43613 whole entry, looked up): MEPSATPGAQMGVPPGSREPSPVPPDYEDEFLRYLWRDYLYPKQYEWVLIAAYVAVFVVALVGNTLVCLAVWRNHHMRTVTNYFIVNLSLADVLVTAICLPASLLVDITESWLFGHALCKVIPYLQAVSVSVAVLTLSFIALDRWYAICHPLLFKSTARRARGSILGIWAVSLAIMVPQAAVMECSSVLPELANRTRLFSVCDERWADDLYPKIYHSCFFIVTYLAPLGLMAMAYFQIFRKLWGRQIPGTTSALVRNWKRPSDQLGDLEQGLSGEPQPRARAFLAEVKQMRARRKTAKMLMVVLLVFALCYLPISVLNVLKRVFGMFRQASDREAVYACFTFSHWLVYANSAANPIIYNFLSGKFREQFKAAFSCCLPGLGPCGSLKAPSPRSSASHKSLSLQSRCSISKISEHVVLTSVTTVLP
OX1R antag-2: OX1R (HCRTR1) antagonists, primary screen, fluorescence, CHO/OX1R cells, Fluo-8 calcium, orexin A | Orexin/Hypocretin receptor type 1 (Homo sapiens), O43613 | actives 0.43% (n = 330,000) | inhibition, % at 5 µM | Fluo-8 calcium fluorescence;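 active = inhibition above its plate's threshold, mean inhibition of all tested compounds on the plate plus 3 SD, cut at about 37% in these data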;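 note: 0% = orexin A challenge wells and 100% = SB-334867-A antagonist wells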
NTR1 ag: agonists of human NTR1, primary screen, imaging, U2OS cells, beta-arrestin-GFP, high content; AID 493036, 2011; activation, % at 20 µM; NTR1-U2OS beta-arrestin-GFP spot imaging, agonist mode; actives 0.17% (n = 330,000); Neurotensin receptor type 1 (Homo sapiens), P30989;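 active = activation at or above 40% of the spot to cytoplasm intensity ratio, with at least 20 cells analyzed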;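 note: 0% = DMSO without peptide and 100% = 100 nM NTR1 peptide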
TAAR1 antagonist: human TAAR1 antagonists, primary screen, Fluo-8 calcium fluorescence, CHO RD-HGA16 cells; Trace amine-associated receptor 1 (Homo sapiens), Q96RJ0; antagonist; inhibition, % at 3 µM; actives 1.5% (n = 360,000);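 active = inhibition above a per-plate cutoff, the mean inhibition of test compounds on that plate plus 3 SD, cut at about 49% in these data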;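 note: 0% = DMSO plus EC80 beta-PEA response and 100% = DMSO alone without agonist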
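test system = CHO RD-HGA16 cells bearing hTAAR1 | replication = singlicate | controls = DMSO-only wells and EC80 β-PEA-stimulated wells | reagent = EC80 β-phenethylamine stimulus | read-out basis = percent inhibition of PEA-evoked calcium signal, max/basal emission ratio | schedule = seeding 17-24 h prior, 75-min 37 °C, 30-min RT dye loading | signal = kinetic Fluo-8 calcium fluorescence measurement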
OX1R HTRF confirm: OX1R (HCRTR1) antagonists, confirmation, cell-based, HTRF; shares compounds with OX1R antag-1; OX1R-expressing cells, HTRF antagonist assay; inhibition, % at 6.6 µM; actives 49% (n = 1,800); in the data active = inhibition above about 55%;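 note: CHO cells expressing OX1R stimulated with orexin A at about EC80; 0% = agonist challenge alone and 100% = reference antagonist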
CHO-K1 HTRF cnt: signal inhibition in parental CHO-K1 cells, counter-screen for OX1R antagonist project, cell-based, HTRF. shares compounds with OX1R antag-1. HTRF counterscreen. inhibition, % at 6.6 µM. actives 48% (n = 1,800). AID 493232, 2011; in the data active = inhibition above about 17%;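 note: 0% = agonist challenge with vehicle and 100% = vehicle alone without agonist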
* marks the source's active call; other numbers are inactive results; . = no result given.

SMILES	TAAR1 agonist	CHO parental Ca	OX1R antag-1	OX1R antag-2	NTR1 ag	TAAR1 antagonist	OX1R HTRF confirm	CHO-K1 HTRF cnt
CCOC(=O)c1c(C)[nH]c(C(=O)NNC(=O)c2ccccc2)c1C	.	-5.2	5.1	-19.7	-2.2	.	.	.
O=C1NC(=S)SC1=Cc1cccs1	3.1	.	.	.	.	-5.2	.	.
O=C1C(=O)c2ccccc2C([O-])=C1[n+]1ccccc1	2.6	-9.7	170.9*	-13.4	-0.7	-22.1	59.9*	108.5*
COc1ccc(/C=C(\NC(=O)c2ccccc2)C(=O)N2CCC(C)CC2)cc1	1.9	.	.	.	0.6	-6.8	.	.
Cc1ccc(C(=O)NCCC(=O)Nc2ccccc2C)cc1	5.7	-6.5	1.1	-12.8	0.1	-14.9	.	.
CCOC(=O)C1CCCN(C(=O)CSCc2ccccc2)C1 (stereo not drawn)	4.8	-22.8	9.6	-17.1	1.2	1.8	.	.
O=[N+]([O-])c1c(NCCO)cc(N2CCCCC2)c2nonc12	4.0	-6.4	90.0*	-11.0	0.6	-8.9	52.4	38.9*
O=C1c2ccccc2S(=O)(=O)c2cc(C(=O)N3CCN(c4ccccc4)CC3)ccc21	9.7	-9.2	31.8	-3.6	2.7	14.7	.	.
O=C(Nc1cccc(-c2cnc3ccccc3n2)c1)c1ccccc1	9.5	-12.3	15.1	-16.6	1.6	-2.2	.	.
C=CCOn1c(=O)c(-c2ccccc2)[n+]([O-])c2ccccc21	-0.5	-14.4	122.4*	-28.5	-1.0	-3.4	35.4	46.7*
Cc1cc(OCC(=O)NCCc2c[nH]c3ccccc23)c2c(C)c(C)c(=O)oc2c1	1.3	-7.9	86.0*	-32.4	2.2	43.8	32.7	5.1
O=C(Nc1ccc(N2CCOCC2)cc1)c1ccc([N+](=O)[O-])o1	-2.9	4.9	94.8*	-4.3	2.6	-11.5	41.5	15.1
O=C1NC(=O)/C(=C\c2ccc(Oc3ccc([N+](=O)[O-])cn3)cc2)S1	-1.2	17.2	77.5*	2.5	0.0	-6.0	46.3	10.0
COc1ccc(C(=O)c2[nH]c(N)c(C(=O)c3c[nH]c4ccccc34)c2-c2ccc(F)c(OC)c2)cc1	7.5	.	.	.	.	14.6	.	.
CC(=O)Nc1cnc(-c2ccccc2O)cn1	3.0	.	.	.	.	-16.5	.	.
O=C(NC(=S)Nc1cccc2cccnc12)c1cccs1	5.0	-24.4	94.8*	24.2	2.9	33.2	92.6*	6.9
O=C1N=C(N2CCCC2)S/C1=C\c1ccccc1	1.1	-12.7	146.7*	-15.5	0.7	8.5	58.4*	27.0*
COC(=O)c1cc2c(c3c4ccccc4n(S(=O)(=O)c4ccc(OC)cc4)c13)C(=O)N(C)C2	-0.1	.	.	.	.	-17.8	.	.
COc1cccc(CCNc2ccc(N3C(=O)CC(C)C3=O)cc2[N+](=O)[O-])c1 (stereo not drawn)	0.2	-8.9	30.0	-23.9	0.6	-5.5	.	.
CC1CCCN(S(=O)(=O)c2cc(C(=O)NCc3ccco3)ccc2Cl)C1 (stereo not drawn)	-1.8	-7.8	4.2	-14.6	0.8	1.2	.	.
COc1cc(NC(=O)c2cc(Cl)ccc2Cl)ccc1-c1cc2ccccc2oc1=O	0.3	-13.5	14.3	-16.2	1.9	7.3	.	.
O=C(O)c1ccccc1C(=O)Nc1ccc(-n2ccc(C(F)(F)F)n2)cc1	16.1	-13.6	12.2	3.2	0.6	-7.9	.	.
Cn1c(=O)c2c(nc(N/N=C/c3cccs3)n2C)n(C)c1=O	0.8	-16.9	5.9	-27.8	2.0	-26.8	.	.
CCN1CCN(C(=O)/C=C/c2ccc([N+](=O)[O-])cc2)CC1	0.9	-0.7	97.1*	-4.3	-0.6	2.4	44.2	58.6*
COc1ccc2c(c1)C(NC(=O)C(F)(F)F)CC21CCCCC1 (stereo not drawn)	-2.8	.	.	.	.	-16.9	.	.
SMILES	TAAR1 agonist	CHO parental Ca	OX1R antag-1	OX1R antag-2	NTR1 ag	TAAR1 antagonist	OX1R HTRF confirm	CHO-K1 HTRF cnt
CCOC(=O)c1c(C)oc2c1c(C(c1cccnc1)N1CCCCC1)c(O)c1ccccc12 (stereo not drawn)	2.5	-27.2	95.0*	-8.7	12.7	-3.8	17.1	6.3
COc1ccc(N(C)C(=O)C2CCN(S(=O)(=O)c3cccc4nonc34)CC2)c(OC)c1	7.4	-7.7	16.8	-3.9	2.0	17.6	.	.
CC1CCc2nc3ccccc3c(C(=O)OCC(=O)N3CCc4ccccc43)c2C1 (stereo not drawn)	0.7	-27.6	19.3	-27.4	18.8	26.3	.	.
COc1ccc(-c2nn3c(-c4ccccc4)nnc3s2)cc1	1.0	-7.3	87.0*	19.6	8.9	9.4	88.1*	13.2
O=C(N[C@H](C(=O)N1CCC[C@H]1C(=O)NCc1ccccc1)c1ccccc1)c1ccc(Cl)c(Cl)c1	-1.2	.	.	.	.	-2.8	.	.
COc1ccc(Nc2ccc(N3C(=O)CC(C)C3=O)cc2[N+](=O)[O-])cn1 (stereo not drawn)	4.6	11.7	78.4*	-13.3	-2.6	-2.8	41.2	38.9*
O=C(Cc1ccccc1)Nc1cccc(-c2nnc(-c3ccco3)o2)c1	21.8	-24.4	15.0	-19.8	1.0	35.4	.	.
CCOC(=O)N1CCC(NC(=O)C(NS(=O)(=O)c2cccc3nsnc23)c2ccccc2)CC1 (stereo not drawn)	8.9	-14.7	91.2*	-27.1	2.3	-12.7	34.5	13.3
NS(=O)(=O)c1ccc(N=Nc2ccc(O)c3ncccc23)cc1	0.6	-3.1	3.3	-15.4	0.0	-10.6	.	.
CCN1CCN(C(=O)c2cc(-c3ccc(Cl)s3)nc3ccccc23)CC1	19.7	.	.	.	12.0	4.8	.	.
COc1ccc(C(=O)Nc2nc(-c3cccs3)cs2)cc1	5.0	-14.8	89.9*	-6.6	5.2	6.6	64.6*	20.0*
CCOc1ccccc1CNCC1CCCO1 (stereo not drawn)	4.0	-13.0	0.6	-20.9	0.6	-6.0	.	.
COc1ccc(C(=O)c2ccccc2)c2c(O)ccc(C(=O)c3ccccc3)c12	13.3	6.2	104.5*	18.3	3.8	11.3	59.6*	6.4
COC(=O)c1sc(NC(=O)c2ccc([N+](=O)[O-])o2)c(C#N)c1C	2.6	9.1	91.5*	19.4	5.2	-14.9	64.0*	29.6*
